The subject of one data set is HepG2. Briefly: Antiproliferative activity against human HepG2 cells assessed as inhibition of cell viability at 500 nM after 72 hrs by CCK-8 assay relative to control. In kind it is functional. As to conditions: HepG2, 72 h. In short, it runs like this: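 Single-concentration viability screen using CCK-8. Cells were seeded at 3000/well and treated for 72 h. A450 read after 1-4 h with reagent. Percent inhibition calculated against untreated control and blank wells as (Ac−As)/(Ac−Ab)×100%.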

Data set [1] concerns the target CDK2/Cyclin A2 (Homo sapiens) (UniProt P24941+P20248). The experiment in a line: Inhibition of recombinant full-length human CDK2/cyclinA at 1 uM using Histone H1 as substrate measured after 40 mins in presence of [gamma33P]ATP by scintillation counting method relative to control. Format: protein-complex assay.
In data set [2] the target is Serine/threonine-protein kinase TBK1 (Homo sapiens) (UniProt Q9UHD2). Briefly: Inhibition of recombinant full-length human TBK1 at 1 uM using KRRRALS(p)VASLPGL as substrate measured after 40 mins in presence of [gamma33P]ATP by scintillation counting method relative to control. In short, it runs like this: (§1)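 Single-point inhibition at 1 µM was measured in the Eurofins KinaseProfiler panel. Values are the mean of two independent experiments.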
Sequence of Serine/threonine-protein kinase TBK1 (Homo sapiens) (Q9UHD2 whole entry): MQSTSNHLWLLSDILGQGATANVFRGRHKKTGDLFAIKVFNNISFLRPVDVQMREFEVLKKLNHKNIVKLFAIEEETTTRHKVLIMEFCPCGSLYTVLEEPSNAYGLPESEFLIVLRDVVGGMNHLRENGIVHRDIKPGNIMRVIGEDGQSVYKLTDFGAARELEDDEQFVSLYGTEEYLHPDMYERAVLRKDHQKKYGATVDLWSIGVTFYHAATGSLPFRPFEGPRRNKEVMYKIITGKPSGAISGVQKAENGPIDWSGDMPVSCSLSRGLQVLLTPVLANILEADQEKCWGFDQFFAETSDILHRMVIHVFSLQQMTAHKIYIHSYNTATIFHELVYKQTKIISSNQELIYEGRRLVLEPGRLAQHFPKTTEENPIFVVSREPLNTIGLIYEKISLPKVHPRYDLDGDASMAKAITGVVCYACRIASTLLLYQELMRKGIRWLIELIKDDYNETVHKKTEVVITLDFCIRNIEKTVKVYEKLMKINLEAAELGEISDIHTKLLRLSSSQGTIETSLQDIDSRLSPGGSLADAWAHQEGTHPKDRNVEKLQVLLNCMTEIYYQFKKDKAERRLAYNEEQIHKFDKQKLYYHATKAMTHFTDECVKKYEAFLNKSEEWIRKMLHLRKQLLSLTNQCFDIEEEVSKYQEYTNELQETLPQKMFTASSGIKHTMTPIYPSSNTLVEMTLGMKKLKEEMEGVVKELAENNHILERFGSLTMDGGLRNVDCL

Data set [3] deals with Serine/threonine-protein kinase NLK (Homo sapiens) (UniProt Q9UBE8). Briefly: Inhibition of recombinant human NLK (121 to end residues) at 1 uM using myelin basic protein as substrate measured after 40 mins in presence of [gamma33P]ATP by scintillation counting method relative to control.
Data set [4] has as its target LIM domain kinase 1 (Homo sapiens) (UniProt P53667). The experiment in a line: Inhibition of recombinant human LIMK1 (285 to 638 residues) at 1 uM using cofilin as substrate measured after 40 mins in presence of [gamma33P]ATP by scintillation counting method relative to control.
The subject of data set [5] is NCI-H1299. The experiment in a line: Inhibition of tumorsphere formation in human H1299 cells assessed as reduction in side population ratio by PI/Hoechst 33342 staining based flow cytometry. In kind it is functional, cell-based.
Data set [6] has as its system NCI-H1299. The experiment in a line: Antitumour activity against human H1299 cells xenografted in Balb/c mouse assessed as reduction in tumour size at 20 to 80 mg/kg, po after 21 days by digital caliper method. In kind it is functional, organism-based. Put shortly: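 Female nude mice, 6-8 weeks old, injected subcutaneously with 1×10^6 H1299 cells (100 µL of a 1×10^7/mL suspension in serum-free medium). At 100-120 mm3, randomized into groups of 5. Dosed orally each day for 21 days with drug dissolved in DMSO, or with vehicle. Caliper measurements and body weight taken every other day. Volume = short²×long×0.5. Growth inhibition based on change in volume relative to vehicle. Tumours weighed at the end.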

Data set [7] relates to NCI-H1299. Briefly: Induction of apoptosis in human H1299 cells assessed as necrotic cells at 1 uM after 48 hrs by AnnexinV-FITC/PI staining-based flow cytometric analysis (reference value: 0.9%). Format: functional.
The nature of data set [8]: Intrinsic clearance in CD-1 mouse liver microsomes at 2 uM in presence of NADPH measured up to 1 hr by HPLC analysis. Format: ADME, Microsome.
Data set [9] addresses Calcium/calmodulin-dependent protein kinase type II subunit beta (Homo sapiens) (UniProt Q13554). The experiment in a line: Inhibition of recombinant human CaMK2 beta (1 to 315 resiudes) at 1 uM using calmodulin as substrate measured after 40 mins in presence of [gamma33P]ATP by scintillation counting method relative to control.
Data set [10] concerns Hepatocyte growth factor receptor (Homo sapiens), P08581 [M1250T]. Briefly: Inhibition of recombinant human MET A1209G/V1290L/M1268T mutant (974 to end residues) at 1 uM using KKKGQEEEYVFIE as substrate measured after 40 mins in presence of [gamma33P]ATP by scintillation counting method relative to control.
Sequence of Hepatocyte growth factor receptor (Homo sapiens), P08581 [M1250T] (P08581 whole entry M1250T, the tested form may be a part): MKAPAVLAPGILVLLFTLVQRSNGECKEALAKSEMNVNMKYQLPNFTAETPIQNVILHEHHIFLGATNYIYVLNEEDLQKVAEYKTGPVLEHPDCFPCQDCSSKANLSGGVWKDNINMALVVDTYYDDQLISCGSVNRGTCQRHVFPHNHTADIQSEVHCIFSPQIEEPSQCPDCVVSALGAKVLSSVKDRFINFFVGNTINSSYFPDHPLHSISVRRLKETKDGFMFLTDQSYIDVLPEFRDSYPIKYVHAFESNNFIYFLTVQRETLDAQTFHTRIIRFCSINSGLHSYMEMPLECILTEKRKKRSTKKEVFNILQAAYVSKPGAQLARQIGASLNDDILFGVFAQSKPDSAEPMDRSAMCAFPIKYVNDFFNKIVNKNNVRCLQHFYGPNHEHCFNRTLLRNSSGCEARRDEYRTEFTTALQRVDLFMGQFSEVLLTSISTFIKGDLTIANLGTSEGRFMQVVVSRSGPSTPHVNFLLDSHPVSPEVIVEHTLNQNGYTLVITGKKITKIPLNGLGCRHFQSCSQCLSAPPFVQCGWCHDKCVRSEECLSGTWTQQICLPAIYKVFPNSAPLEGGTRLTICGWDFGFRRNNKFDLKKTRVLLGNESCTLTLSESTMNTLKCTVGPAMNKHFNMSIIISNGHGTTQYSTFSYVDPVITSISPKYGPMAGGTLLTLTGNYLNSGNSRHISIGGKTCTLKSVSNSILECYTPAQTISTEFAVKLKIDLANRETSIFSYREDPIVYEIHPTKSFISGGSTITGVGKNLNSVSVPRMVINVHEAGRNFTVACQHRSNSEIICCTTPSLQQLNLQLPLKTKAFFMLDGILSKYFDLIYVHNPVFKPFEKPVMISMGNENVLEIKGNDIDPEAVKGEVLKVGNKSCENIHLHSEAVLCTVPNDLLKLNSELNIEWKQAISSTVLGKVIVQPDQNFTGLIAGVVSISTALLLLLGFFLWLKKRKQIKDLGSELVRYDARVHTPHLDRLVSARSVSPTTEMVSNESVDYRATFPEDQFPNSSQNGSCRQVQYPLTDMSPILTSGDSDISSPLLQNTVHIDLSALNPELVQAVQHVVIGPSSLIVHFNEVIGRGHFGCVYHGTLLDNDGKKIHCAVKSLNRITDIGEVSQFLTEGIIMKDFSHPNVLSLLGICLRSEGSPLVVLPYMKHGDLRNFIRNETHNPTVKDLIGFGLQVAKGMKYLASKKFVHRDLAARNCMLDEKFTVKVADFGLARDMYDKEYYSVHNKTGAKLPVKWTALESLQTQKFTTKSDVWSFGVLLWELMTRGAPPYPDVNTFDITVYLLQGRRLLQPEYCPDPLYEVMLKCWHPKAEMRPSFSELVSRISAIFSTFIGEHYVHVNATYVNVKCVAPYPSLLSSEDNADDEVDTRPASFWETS
For data set [11], the target named is Insulin receptor-related protein (Homo sapiens) (UniProt P14616). The experiment in a line: Inhibition of recombinant human IRR (943 to 1266 residues) at 1 uM using myelin basic protein as substrate measured after 40 mins in presence of [gamma33P]ATP by scintillation counting method relative to control.
Data set [12] concerns the target Mitogen-activated protein kinase kinase kinase 11 (Homo sapiens) (UniProt Q16584). Briefly: Inhibition of human MLK3 at 1 uM by radiometric method relative to control. Put shortly:
(§2)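 Percent inhibition of kinase activity at a single compound concentration, measured by the outsourced Eurofins KinaseProfiler panel. Values are the mean of two independent experiments.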

Data set [13] concerns the target Serine/threonine-protein kinase PAK 1 (Homo sapiens) (UniProt Q13153). The experiment in a line: Inhibition of recombinant human PAK1 (150 to end residues) at 1 uM using RRRLSFAEPG as substrate measured after 40 mins in presence of [gamma33P]ATP by scintillation counting method relative to control.
In data set [14] the target is Cytoplasmic tyrosine-protein kinase BMX (Homo sapiens) (UniProt P51813). Briefly: Inhibition of full-length recombinant human BMX at 1 uM using poly(Glu, Tyr) 4:1 as substrate measured after 40 mins in presence of [gamma33P]ATP by scintillation counting method relative to control. Put shortly: as §2
Sequence of Cytoplasmic tyrosine-protein kinase BMX (Homo sapiens) (P51813 whole entry): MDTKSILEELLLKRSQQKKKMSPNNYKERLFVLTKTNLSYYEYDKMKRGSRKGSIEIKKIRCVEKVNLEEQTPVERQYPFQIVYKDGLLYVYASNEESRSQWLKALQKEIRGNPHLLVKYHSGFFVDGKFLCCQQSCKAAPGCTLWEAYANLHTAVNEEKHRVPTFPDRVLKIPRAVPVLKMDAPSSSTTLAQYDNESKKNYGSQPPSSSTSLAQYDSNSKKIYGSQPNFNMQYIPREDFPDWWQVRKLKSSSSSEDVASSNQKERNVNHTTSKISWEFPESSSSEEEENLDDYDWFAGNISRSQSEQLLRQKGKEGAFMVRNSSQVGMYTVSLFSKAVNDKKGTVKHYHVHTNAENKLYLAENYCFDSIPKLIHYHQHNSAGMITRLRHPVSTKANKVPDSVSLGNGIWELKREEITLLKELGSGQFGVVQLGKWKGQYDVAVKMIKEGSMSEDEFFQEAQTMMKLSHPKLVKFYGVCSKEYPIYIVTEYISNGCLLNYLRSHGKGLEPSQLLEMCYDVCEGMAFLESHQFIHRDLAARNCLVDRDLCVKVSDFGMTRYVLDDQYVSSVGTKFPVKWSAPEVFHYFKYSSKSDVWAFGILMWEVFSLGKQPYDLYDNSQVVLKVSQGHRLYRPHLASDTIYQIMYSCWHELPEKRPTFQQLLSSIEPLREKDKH
The target of data set [15] is CDK9/cyclin T1 (Homo sapiens) (UniProt O60563+P50750). The experiment in a line: Inhibition of recombinant full-length human CDK9/cyclinT1 at 500 nM using KTFCGTPEYLAPEVRREPRILSEEEQEMFRDFDYIADWC peptide as substrate measured after 40 mins in presence of [gamma33P]ATP by scintillation counting method relative to control. Format: protein-complex assay. In short, it runs like this: as §2

The target of data set [16] is Serine/threonine-protein kinase Nek2 (Homo sapiens) (UniProt P51955). Briefly: Inhibition of recombinant full-length human NEK2 at 1 uM using myelin basic protein as substrate measured after 40 mins in presence of [gamma33P]ATP by scintillation counting method relative to control.
For data set [17], the target named is Tau-tubulin kinase 2 (Homo sapiens) (UniProt Q6IQ55). Briefly: Inhibition of recombinant human TTBK2 (1 to 331 residues) at 1 uM using casein as substrate measured after 40 mins in presence of [gamma33P]ATP by scintillation counting method relative to control.
The species entered for the next data set is Homo sapiens. Briefly: Inhibition of recombinant human DDR1 V833L mutant (492 to end residues) at 1 uM using KKKSPGEYVNIEFG as substrate measured after 40 mins in presence of [gamma33P]ATP by scintillation counting method relative to control.
Data set [18] deals with cAMP-dependent protein kinase catalytic subunit PRKX (Homo sapiens) (UniProt P51817). The experiment in a line: Inhibition of recombinant full-length human PrKX at 1 uM using RRRLSFAEPG as substrate measured after 40 mins in presence of [gamma33P]ATP by scintillation counting method relative to control.
Data set [19] addresses Serine/threonine-protein kinase WNK3 (Homo sapiens) (UniProt Q9BYP7). Briefly: Inhibition of recombinant human WNK3 (1 to 434 residues) at 1 uM using MBP as substrate measured after 40 mins in presence of [gamma33P]ATP by scintillation counting method relative to control. Put shortly: as §1
In data set [20] the target is Mitogen-activated protein kinase kinase kinase 5 (Homo sapiens) (UniProt Q99683). The experiment in a line: Inhibition of recombinant human ASK1 (649 to 946 residues) at 1 uM using myelin basic protein as substrate measured after 40 mins in presence of [gamma33P]ATP by scintillation counting method relative to control.

Calls of active or inactive are those of the source. The rule behind the calls is not given here.

Our source for the inhibition, Activity and CLH values is ChEMBL document CHEMBL4376814, “Novel cyclin-dependent kinase 9 (CDK9) inhibitor with suppression of cancer stemness activity against non-small-cell lung cancer” (Eur J Med Chem, 2019).

Sequence of Calcium/calmodulin-dependent protein kinase type II subunit beta (Homo sapiens) (Q13554 whole entry): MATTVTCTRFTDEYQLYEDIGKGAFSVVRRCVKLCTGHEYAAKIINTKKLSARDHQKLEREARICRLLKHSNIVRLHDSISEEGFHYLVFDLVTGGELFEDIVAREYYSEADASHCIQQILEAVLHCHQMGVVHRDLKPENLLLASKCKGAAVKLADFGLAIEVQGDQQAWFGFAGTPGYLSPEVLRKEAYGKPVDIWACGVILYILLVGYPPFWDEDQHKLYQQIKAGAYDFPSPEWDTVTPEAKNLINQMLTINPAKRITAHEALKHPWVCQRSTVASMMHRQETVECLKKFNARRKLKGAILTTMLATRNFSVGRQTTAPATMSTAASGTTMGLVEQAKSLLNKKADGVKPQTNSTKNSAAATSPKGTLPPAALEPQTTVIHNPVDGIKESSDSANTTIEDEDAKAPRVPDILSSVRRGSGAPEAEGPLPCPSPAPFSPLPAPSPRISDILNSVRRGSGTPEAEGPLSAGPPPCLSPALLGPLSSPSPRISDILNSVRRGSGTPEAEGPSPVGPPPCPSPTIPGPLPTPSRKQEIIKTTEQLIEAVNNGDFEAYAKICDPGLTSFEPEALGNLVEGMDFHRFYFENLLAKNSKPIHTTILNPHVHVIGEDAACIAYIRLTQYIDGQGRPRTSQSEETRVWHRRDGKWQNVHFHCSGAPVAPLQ
Sequence of LIM domain kinase 1 (Homo sapiens) (P53667 whole entry, looked up, the tested form may be a part): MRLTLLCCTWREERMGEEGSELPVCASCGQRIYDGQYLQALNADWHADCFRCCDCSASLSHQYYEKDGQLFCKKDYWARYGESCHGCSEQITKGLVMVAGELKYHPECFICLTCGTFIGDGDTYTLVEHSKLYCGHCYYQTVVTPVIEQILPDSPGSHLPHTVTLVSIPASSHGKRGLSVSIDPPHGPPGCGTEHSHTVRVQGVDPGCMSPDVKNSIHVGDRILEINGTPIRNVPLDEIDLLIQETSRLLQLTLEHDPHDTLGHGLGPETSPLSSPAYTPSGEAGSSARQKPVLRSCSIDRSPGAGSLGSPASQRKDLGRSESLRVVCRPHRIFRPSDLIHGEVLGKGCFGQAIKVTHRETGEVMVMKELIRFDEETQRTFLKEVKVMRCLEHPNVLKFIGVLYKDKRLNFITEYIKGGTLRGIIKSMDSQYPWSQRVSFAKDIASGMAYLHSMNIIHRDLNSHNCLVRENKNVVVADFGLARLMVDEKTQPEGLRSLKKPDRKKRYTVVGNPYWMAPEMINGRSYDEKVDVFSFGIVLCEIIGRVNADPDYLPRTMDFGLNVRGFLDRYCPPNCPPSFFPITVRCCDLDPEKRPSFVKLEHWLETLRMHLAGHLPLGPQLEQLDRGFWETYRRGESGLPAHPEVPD
Sequence of Mitogen-activated protein kinase kinase kinase 11 (Homo sapiens) (Q16584 whole entry, looked up): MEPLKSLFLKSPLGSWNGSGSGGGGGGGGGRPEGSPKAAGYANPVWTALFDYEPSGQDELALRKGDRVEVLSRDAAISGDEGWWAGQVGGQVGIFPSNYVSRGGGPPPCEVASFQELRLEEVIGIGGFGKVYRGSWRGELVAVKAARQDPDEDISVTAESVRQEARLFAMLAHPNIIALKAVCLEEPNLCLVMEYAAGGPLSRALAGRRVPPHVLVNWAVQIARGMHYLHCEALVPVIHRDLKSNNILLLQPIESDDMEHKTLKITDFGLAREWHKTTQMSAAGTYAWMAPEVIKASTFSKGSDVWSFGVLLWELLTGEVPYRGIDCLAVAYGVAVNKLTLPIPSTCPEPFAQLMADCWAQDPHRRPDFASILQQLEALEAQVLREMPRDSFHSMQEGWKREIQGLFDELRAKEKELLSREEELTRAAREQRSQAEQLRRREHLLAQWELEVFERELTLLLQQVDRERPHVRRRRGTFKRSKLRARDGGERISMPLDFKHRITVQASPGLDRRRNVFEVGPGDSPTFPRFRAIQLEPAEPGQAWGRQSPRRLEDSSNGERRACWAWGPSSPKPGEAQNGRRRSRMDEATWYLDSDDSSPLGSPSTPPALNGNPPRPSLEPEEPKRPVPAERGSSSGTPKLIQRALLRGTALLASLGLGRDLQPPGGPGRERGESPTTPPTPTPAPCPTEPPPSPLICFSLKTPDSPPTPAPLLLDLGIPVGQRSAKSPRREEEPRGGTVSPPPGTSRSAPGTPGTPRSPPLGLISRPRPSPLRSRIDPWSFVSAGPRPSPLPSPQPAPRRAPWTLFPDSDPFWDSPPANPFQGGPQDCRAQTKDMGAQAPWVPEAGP

As for `CN(C)C(=O)c1cc2cnc(Nc3ccc(NC(=O)CCCCCCCN=C=S)cc3)nc2n1C1CCCC1`, the inhibition at 0.5 µM in the data set on HepG2 turned out to be 23%. Moreover, the inhibition in data set [1] was 58%; in data set [2], 12%; in data set [3], 13%; in [4] it was 71%; with NCI-H1299 [5] it was “Dose-dependent effect”; in data set [9], 29%. Besides, the inhibition is 60% in data set [10]; 3% in data set [11]; 90% in data set [12]; -5% in data set [13]; 90% in data set [14]; 98% in [15]. The inhibition in data set [16] was 13%; in data set [17], -5%; in the data set listed under Homo sapiens it was 47%; in [18], -1%; in [19], 12%; in data set [20], -7%. Also, the outcome in the data set on NCI-H1299 [6] was Active. Besides, the Activity with NCI-H1299 [7] was 3.64%. In [8], the CLH was 100 µL/min/mg.
